Hits are enriched below; roughly 4.1% of the tested compounds scored in any of these assays.
MrgX1 antag: antagonists of human MrgX1 receptor | B-score at 10 µM | MRGX1-HEK293 calcium flux, Fluo-4, BAM8-22 antagonism; active compounds read low | Q96LB2 | hit rate 1.3% among 310,000;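 active means calcium-response B-score plate-corrected more than 3 library SD below zero, starting fluorescence within 5 deviations, no agonist response on first addition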;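 further: peak minus trough fluorescence over baseline after final BAM8-22 challenge near maximal dose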
MrgX1 PAM: allosterically activates human MrgX1 receptor signaling. hit rate 0.63% among 310,000. Q96LB2. MrgX1-HEK293, Fluo-4 calcium flux, FDSS; active compounds read high. B-score at 10 µM. AID 588675;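 active means plate-corrected calcium response at least 3 library SD above typical, normal starting fluorescence, not activating the receptor alone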;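 further: compound read alongside a low EC10 to EC30 dose of BAM8-22 agonist; peak minus trough fluorescence over baseline measured at the second addition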
RGS4 pot: potentiators or activators of RGS4 | hit rate 0.92% among 310,000 | B-score at 10 µM | HEK293 M3R/inducible RGS4, carbachol calcium flux Fluo4; active compounds read low | AID 463111;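 active means B-score of the integrated calcium signal more than 4 SD below the library mean, with starting fluorescence not abnormally high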;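 further: negative B-score means reduced calcium response which marks RGS4 activation or potentiation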
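System – HEK293 FlpIn-TREx cells, stable M3R, doxycycline-inducible RGS4 · Reagent – ECmax carbachol challenge · Times – compound preincubation 20 min at room temperature before agonist · Technique – Fluo4 fluorescence kinetic imaging of calcium · Measure – B score of integrated Fluo4 ratio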
MrgX1 ag: human MrgX1 receptor agonism, primary screen; MrgX1-HEK293 cells, Fluo-4 calcium fluorescence, agonist mode; active compounds read high; B-score at 10 µM; hit rate 0.44% among 310,000;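 active means calcium response B-score plate-corrected fluorescence ratio at least 3 library SD, with starting fluorescence B-score inside 5 SD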
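Assay system: stable human MrgX1 HEK293 cell line. Quantity: 15,000 cells per well. Schedule: cells plated overnight, dye loaded 0.5 h 37 °C, 0.5 h room temperature. Detection: Fluo-4 NW calcium-flux fluorescence, kinetic read. Read-out basis: peak-minus-minimum fluorescence over baseline, converted to B scores. Control set: positive and negative control wells on each plate.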
RGS4 inh: inhibitors of human RGS4. P49798. HEK293 M3R/RGS4 inducible, Fluo-4 calcium flux; active compounds read high; triggered by carbachol at its EC20. B-score at 10 µM. hit rate 0.45% among 310,000. AID 463165;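 active means B-score, a plate-corrected calcium signal, over three deviations above library mean, with baseline fluorescence within five deviations of library mean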;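 further: RGS4 expression induced by doxycycline in cells with stable M3 receptor; B-score is computed from the integrated fluorescence ratio over baseline after carbachol; higher B-score means a larger calcium signal and so more RGS4 inhibition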
Target sequence (P49798 whole entry, looked up): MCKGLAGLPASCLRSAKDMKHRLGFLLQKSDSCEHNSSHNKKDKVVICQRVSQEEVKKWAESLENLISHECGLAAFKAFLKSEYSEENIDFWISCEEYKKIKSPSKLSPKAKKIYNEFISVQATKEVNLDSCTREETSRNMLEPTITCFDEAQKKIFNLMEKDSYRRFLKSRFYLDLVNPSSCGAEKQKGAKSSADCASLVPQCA
Kir21 block: inhibitors of mouse Kir2.1 inward-rectifier potassium channel. P35561. AID 1672. HEK293-Kir2.1, FluxOR thallium flux fluorescence; active compounds read low. B-score at 10 µM. hit rate 0.85% among 310,000;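 active means fluorescence ratio B-score at or below minus 3 SD of library scores, with starting-brightness B-score within 2 SD, cut at about -4.2 in these data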;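 further: channel flux triggered by added potassium and thallium sulfate stimulus; B-score of peak minus minimum fluorescence over baseline after thallium stimulus; more negative B-score means stronger Kir2.1 block with less thallium influx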
An asterisk follows results filed as active; i = inactive; nt = no result shown.

SMILES	MrgX1 antag	MrgX1 PAM	RGS4 pot	MrgX1 ag	RGS4 inh	Kir21 block
NS(=O)(=O)c1ccc(CCNCc2ccccc2OCc2ccc(F)cc2)cc1	-4.75*	i	i	i	i	-2.71
CC(=O)n1cc(N(C(=O)CCl)c2ccc(C)cc2)c2ccccc21	i	i	-7.2*	i	i	-3.96
CC(=O)Nc1cccc(NC(=O)c2cc(-c3cccnc3)nc3ccc(Br)cc23)c1	i	i	i	i	i	0.26
COc1ccc2cc(C(=O)N3CCCC(Nc4ccc(F)cc4)C3)n(C)c2c1 (stereo unspecified)	i	i	i	i	i	-4.91*
O=[N+]([O-])c1ccc(N/N=C/C=C/c2ccco2)cc1	-10.4*	i	-7.36*	i	i	0.48
CC(CCc1ccco1)N(C)S(=O)(=O)c1csc(C(N)=O)c1 (stereo unspecified)	i	i	i	i	i	-1.02
CC(C)CN(C(=O)CC1OC(=O)c2ccccc21)c1c(N)n(Cc2ccccc2)c(=O)[nH]c1=O (stereo unspecified)	i	i	i	i	i	-0.6
Cc1ccc(NS(=O)(=O)c2cccc(C(=O)NNC(=O)c3cccn3C)c2)c(C)c1	-6.68*	i	i	i	i	-1.21
CCC(NC(=O)Nc1nnc(C(F)(F)F)s1)(C(F)(F)F)C(F)(F)F	i	i	i	i	i	-4.52*
Cc1ccc(S(=O)(=O)CCC(=O)OCC(=O)NC(N)=O)cc1	i	i	i	i	i	0.58
COc1cccc(C(=O)C[n+]2ccccc2/C=N/O)c1	i	i	-7.37*	i	i	-3.09
COc1ccccc1NC(=O)/C(C#N)=C/c1ccncc1	i	i	i	i	i	-1.13
C=CS(=O)(=O)c1sc(Cl)c(N2CCOCC2)c1[N+](=O)[O-]	nt	nt	-10.6*	nt	i	-9.46*
CCOc1ccc(CCNC(=O)c2ccc(CS(=O)Cc3ccccc3Cl)o2)cc1 (stereo unspecified)	i	i	i	i	i	-4.3*
O=C(COC(=O)C1(c2ccccc2F)CCCC1)NCc1cccs1	i	i	i	i	i	-6.85*
COc1ccccc1NC(=O)/C(C#N)=C/c1cc([N+](=O)[O-])ccc1N1CCCC1	-6.62*	i	i	i	i	-3.32
CCn1c(SCC(=O)N2CCCCC2)nc2c1c(=O)n(C)c(=O)n2C	i	i	i	i	i	0.95
Cc1cc(C)n2cc(CSc3ncn[nH]3)nc2n1	i	i	i	i	i	0
N#CCSc1nnc(-c2ccc3c(c2)OCO3)o1	i	i	i	i	i	-0.45
Cc1cc(C)nc(SC(C)CNS(=O)(=O)c2ccccc2)n1 (stereo unspecified)	i	i	i	i	i	0.07
c1ccc(CN2CCN(c3nc4ccccc4s3)CC2)cc1	i	i	i	i	i	0.77
Cc1ccc(-c2nc3ccccc3nc2-c2ccccc2)cc1	i	i	i	i	i	0.04
O=C1OC(c2ccc(Br)cc2)=N/C1=C\N1CCCCC1	-5.59*	i	i	i	i	0.85
COc1ccc(S(=O)(=O)Cc2ccc(C(=O)N3CCN(c4cc(Cl)ccc4C)CC3)o2)cc1	i	i	-8.17*	i	i	-0.33
COC(=O)[C@H](Cc1ccccc1)NC(=O)N1CCCCC1C (stereo partly specified)	i	i	i	i	i	-0.45
CC(C)(O)C#Cc1ccc(C(=O)N2CCCC2C(=O)O)s1 (stereo unspecified)	i	i	nt	i	nt	nt
COc1ccc(N2CC(O)(c3ccc(OC(F)F)cc3)[N+]3=C2CCCC3)cc1 (stereo unspecified)	i	i	-8.33*	i	i	0
CC[n+]1c(/C=C/c2ccc(OC)c(OC)c2)ccc2ccccc21	i	i	i	i	i	0
